Assay outcomes as filed in PubChem.
Compounds with a hit are over-represented: about 4.7% of the library has one in this group of screens.
IMP-1 inhibitor: blocks Pseudomonas aeruginosa IMP-1 metallo-beta-lactamase | hit rate 0.45% among 290,000 | purified IMP-1, nitrocefin hydrolysis, epi-absorbance fluorescence | inhibition, % at 5.6 µM;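 active = inhibition above the mean plus 3 SD of all compounds in the same screening run, cut at about 4.5% in these data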;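 also: 0% = IMP-1 with DMSO and 100% = DMSO wells lacking enzyme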
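system = purified recombinant IMP-1 beta-lactamase | amount = 0.2 nM IMP-1, as dispensed | medium = HEPES buffer pH 7.1 with ZnSO4 and Brij 35 | times = 25 °C, 15 min preincubation, 25 min reaction | detection = plate fluorescence quenching by hydrolysis product, ex 480/em 530 nm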
Mdm2 MdmX PPI: disrupts the human Mdm2-MdmX interaction; O15151+Q00987; SaOS-2 split-luciferase Mdm2/MdmX complementation, luminescence; inhibition, % at 8 µM; hit rate 3% among 330,000; AID 485346;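 active = inhibition of at least 50% at 8 µM in the primary screen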
Target sequence (O15151 whole entry, looked up): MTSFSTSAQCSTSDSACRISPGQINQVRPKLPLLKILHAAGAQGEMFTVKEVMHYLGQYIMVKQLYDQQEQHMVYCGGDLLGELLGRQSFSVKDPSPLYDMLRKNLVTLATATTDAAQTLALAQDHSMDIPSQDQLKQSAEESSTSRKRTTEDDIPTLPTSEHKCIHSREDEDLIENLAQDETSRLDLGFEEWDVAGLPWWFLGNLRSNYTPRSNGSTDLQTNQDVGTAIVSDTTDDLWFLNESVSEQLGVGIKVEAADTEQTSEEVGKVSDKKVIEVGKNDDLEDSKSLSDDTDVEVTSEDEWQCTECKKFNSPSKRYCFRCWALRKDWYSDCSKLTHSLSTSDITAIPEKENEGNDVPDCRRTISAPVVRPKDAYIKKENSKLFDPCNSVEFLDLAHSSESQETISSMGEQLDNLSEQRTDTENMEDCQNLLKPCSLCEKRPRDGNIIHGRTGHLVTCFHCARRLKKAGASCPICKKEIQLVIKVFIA
Target sequence (Q00987 whole entry, looked up): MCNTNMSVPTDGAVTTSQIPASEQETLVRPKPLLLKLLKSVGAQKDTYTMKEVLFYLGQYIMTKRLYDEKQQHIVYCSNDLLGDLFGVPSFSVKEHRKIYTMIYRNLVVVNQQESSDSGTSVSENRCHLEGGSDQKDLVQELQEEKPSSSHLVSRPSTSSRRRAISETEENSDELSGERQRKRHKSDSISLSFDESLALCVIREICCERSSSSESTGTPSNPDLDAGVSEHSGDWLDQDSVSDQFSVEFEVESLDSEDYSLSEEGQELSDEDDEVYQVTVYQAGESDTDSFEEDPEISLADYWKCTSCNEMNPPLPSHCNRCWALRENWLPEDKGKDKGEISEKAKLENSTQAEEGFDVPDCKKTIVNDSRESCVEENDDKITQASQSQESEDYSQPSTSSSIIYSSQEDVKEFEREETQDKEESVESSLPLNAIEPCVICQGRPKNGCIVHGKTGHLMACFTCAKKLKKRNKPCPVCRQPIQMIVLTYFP
697 NFkB inh: inhibitors of the PMA/ionomycin-induced NF-kB reporter in 697 B cells; 697 B-cell NF-kB luciferase reporter, 16 h; inhibition, % at 4 µM; hit rate 0.33% among 330,000; AID 435022; in the data active = inhibition above about 35%
VIM-2 inh: inhibitors of Pseudomonas aeruginosa VIM-2 metallo-beta-lactamase; inhibition, % at 5.6 µM; purified VIM-2, nitrocefin hydrolysis, epi-absorbance fluorescence; hit rate 0.89% among 290,000;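 active = inhibition above the mean of all tested compounds plus 3 SD, cutoff set per screening run, cut at about 7.5% in these data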;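 also: red hydrolysis product quenches plate fluorescence so inhibitors raise well fluorescence; 0% = enzyme with DMSO and 100% = DMSO without enzyme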
Jurkat NFkB inh: inhibitors of the PMA/ionomycin-induced NF-kB reporter in Jurkat cells; inhibition, % at 4 µM; PMA/ionomycin-induced NF-kB luciferase reporter, luminescence; hit rate 0.53% among 330,000; in the data active = inhibition above about 50%
aSyn 5UTR inh: MLPCN primary screen, SNCA 5' untranslated region | inhibition, % (tested at 7.5 µM) | hit rate 0.82% among 300,000 | alpha-synuclein 5'UTR reporter, inhibitor activity | AID 1813; in the data active = inhibition above about 60%;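 also: H4 neuroglioblastoma cells stably carrying SNCA 5'UTR luciferase fusion; 0% = DMSO wells and 100% = positive control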
Mdm2-MdmX conf: human Mdm2/MdmX binding inhibition, confirmed. shares compounds with Mdm2 MdmX PPI. luminescent assay. inhibition, % at 8 µM. hit rate 55% among 10,000; in the data active = inhibition above about 40%
FLuc counter: inhibits full-length luciferase, flagging false Mdm2/MdmX hits; hit rate 77% among 6,200; inhibition, % at 8 µM; AID 504607; SaOS-2 full-length luciferase counterscreen, luminescence; shares compounds with Mdm2 MdmX PPI;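 active = mean inhibition at 8 µM reaching about 37%, which flags the compound as non-specific, limit read from the data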;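 also: p53-null SaOS-2 cells with luciferase driven by a doxycycline-inducible promoter; compound on cells about two nights before reading with doxycycline added after day one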
An asterisk follows results filed as active; . = no result shown.

SMILES | IMP-1 inhibitor | Mdm2 MdmX PPI | 697 NFkB inh | VIM-2 inh | Jurkat NFkB inh | aSyn 5UTR inh | Mdm2-MdmX conf | others
CCc1nc2ccc(Cc3ccc4nc(CC)[nH]c4c3)cc2[nH]1 | -0.6 | 10.1 | -28.3 | -0.8 | 11.1 | -51.6 | .
COc1ccc(CCNS(=O)(=O)c2ccc(Cl)cc2)cc1OC | -1.0 | 9.4 | 9.7 | -1.7 | 10.6 | 19.8 | .
C(=N\Nc1nc2ccccc2[nH]1)/c1ccc2c(c1)OCCO2 | -4.1 | -74.8 | -163.7 | -4.5 | -87.4 | 2.5 | .
COc1cc2c(C)nc(C)c(C#N)c2cc1OC | -3.6 | 4.4 | -23.1 | -2.1 | -5.9 | 24.9 | .
O=C(Nc1cccc(-c2csc(Nc3ccc(Cl)cc3)n2)c1)c1cccc(C(F)(F)F)c1 | . | 58.4* | -77.4 | . | 4.4 | -70.9 | -5.8
CCn1c(C)nc2cc(C(=O)NNC(=S)NC(=O)c3ccccc3)ccc21 | 1.3 | 15.3 | -2.0 | 0.1 | 3.5 | -15.8 | .
CCc1nc2c(c(=O)c3ccccc3n2C)c(=O)n1C1CCCCCC1 | -3.3 | 51.7* | -55.1 | -0.9 | -0.9 | 13.9 | 76.1* | FLuc counter=80.7*
CC1CCN(CCCNC(=O)CCNC(=O)Cn2cnc3ccccc3c2=O)CC1 | -2.3 | -5.5 | -3.4 | -4.2 | -18.4 | 5.8 | .
COc1ccc(O)c(/C=N/Nc2nc(Nc3ccccc3)nc(-n3nc(C)cc3C)n2)c1 | -0.7 | 75.1* | 28.2 | -3.7 | 19.8 | 22.9 | 43.8* | FLuc counter=83.8*
Cc1cc(C(=O)c2ccc(C(C)(C)C)cc2)c(NC(=O)CCl)s1 | -2.1 | 77.6* | 0.8 | -0.7 | -2.5 | 25.7 | -4.5
O=c1c2ccccc2nc(-c2ccccc2Cl)n1O | -2.6 | 30.0 | 7.5 | -3.0 | -8.4 | -33.1 | .
Nc1cc(C(F)(F)F)ccc1Nc1ccccc1 | -2.2 | 0.7 | 0.2 | -2.1 | 3.9 | -31.0 | .
COc1ccc(/C=N/OCc2nc3c4c(ncn3n2)Oc2ccc3ccccc3c2C4c2ccccc2)cc1 (configuration not stated) | -3.4 | 13.5 | 25.7 | -2.7 | 2.9 | -0.9 | .
CCOC(=O)CSc1nnc(-c2cccs2)n1-c1ccccc1 | 0.1 | 20.0 | 6.1 | 0.6 | 1.0 | 4.8 | .
CC(=O)Nc1ccccc1C(=O)C(=O)Nc1cccc(C(=O)N2CC(C)CC(C)C2)c1 (configuration not stated) | -1.5 | -2.4 | 5.4 | -1.3 | 13.6 | 17.8 | .
COc1cc2c(cc1OC)CN(c1nc(CN3CCOCC3)nc3sc4c(c13)CCC(C)C4)CC2 (configuration not stated) | -3.6 | 63.9* | 18.9 | -2.2 | -1.1 | -2.8 | 28.4 | FLuc counter=73.7*
CCOc1cc(C(=O)OC(C)C(=O)Nc2ccc(NC(C)=O)cc2)ccc1OCC(=O)N1CCCCC1 (configuration not stated) | -5.4 | 10.0 | 6.2 | -3.3 | 1.9 | -2.6 | .
COC(=O)c1c(C)[nH]c(C(=O)N2CCN(c3ccc(OC)cc3)CC2)c1C | -1.0 | . | . | -2.4 | . | -43.4 | .
CCCCCc1cc(=O)oc2c(C(CCN(CC)CC)c3ccc(OC)cc3)c(OC)cc(OC)c12 (configuration not stated) | . | 99.8* | 11.9 | . | 7.0 | -5.3 | 33.8 | FLuc counter=51.3*
COc1cc2c3nnc(-c4ccccc4)c-3cn(Cc3ccccc3F)c2cc1OC | -1.6 | 84.1* | -28.6 | -0.1 | 9.8 | 12.1 | 53.0* | FLuc counter=39.5*
CCOC(=O)C1=C(C)Nc2nc3ccccc3n2C1c1ccccc1 (configuration not stated) | -3.1 | 53.6* | -30.2 | -4.0 | 3.2 | 23.3 | 7.5
CCOC(=O)c1c(-c2cccs2)csc1NC(=O)c1ccncc1 | -3.5 | 32.0 | -6.2 | -2.6 | 2.2 | 3.0 | .
C[C@@H](c1ccccc1)N1C[C@H]2CCCN2c2cc(Br)ccc2S1(=O)=O | . | 53.8* | -24.5 | . | . | . | 42.5* | FLuc counter=41.4*
Cc1ccc(NC(=O)/C=C/c2cccc(C(F)(F)F)c2)cc1 | -4.1 | 24.1 | -8.4 | -0.8 | 2.3 | -43.7 | .
Cc1cc(C)cc(Nc2nc(-c3ccc(S(=O)(=O)N4CCCC4)cc3)cs2)c1 | 0.2 | 59.3* | -16.8 | 0.3 | 27.9 | 0.7 | 58.5* | FLuc counter=42.0*
SMILES | IMP-1 inhibitor | Mdm2 MdmX PPI | 697 NFkB inh | VIM-2 inh | Jurkat NFkB inh | aSyn 5UTR inh | Mdm2-MdmX conf | others
COc1ccccc1C1c2ccc3ccccc3c2Oc2ncn(CCCO)c(=N)c21 (configuration not stated) | -0.8 | 73.9* | -31.4 | -0.4 | 17.9 | -6.6 | 42.8* | FLuc counter=60.8*
O=C(NCCc1ccccc1)c1cc(-c2ccccc2)c(N2CCOCC2)s1 | . | 0.4 | -9.4 | . | -19.4 | 4.0 | .
COc1cc(SC)ccc1C(=O)NCCCn1ccnc1 | -4.3 | -10.0 | -8.3 | -0.7 | -6.6 | -17.2 | .
Cc1ccc(-n2nc3c(c2NC(=O)CC(C)C)CS(=O)(=O)C3)c(C)c1 | -5.3 | 23.9 | 9.5 | -0.6 | -2.4 | 8.8 | .
Cc1[nH]nc2c1C(c1cc(Br)cs1)C(C#N)=C(N)O2 (configuration not stated) | -1.8 | 70.0* | -15.7 | 1.1 | 8.3 | 3.6 | 29.8
COc1ccc(OC)c(N2C(=O)CC(NNC(=O)c3ccc4c(c3)OCO4)C2=O)c1 (configuration not stated) | . | 16.7 | -2.5 | . | 7.5 | . | .
O=c1oc2cc(OCc3ccc([N+](=O)[O-])cc3)ccc2c2c1CCCC2 | -3.4 | -11.4 | -19.2 | -0.9 | -36.8 | -65.4 | .
Cc1ccc(C(=O)NCCNc2nc3cc(C)c(C)cc3cc2C)cc1 | -1.2 | 65.1* | -28.6 | -1.6 | 11.2 | 6.5 | 10.4
CC(=O)N1c2ccc(C)cc2C(c2ccccc2)CC1C (configuration not stated) | 13.8* | 73.6* | 23.3 | 1.0 | -2.2 | 8.6 | 35.0 | FLuc counter=70.7*
O=[N+]([O-])c1c(Nc2ccc(O)cc2)cc(N2CCOCC2)c2nonc12 | -0.4 | 50.7* | -24.3 | 2.4 | 0.1 | 24.2 | 18.1
O=C(c1cc2nc(-c3ccc(Cl)cc3)cc(C(F)(F)F)n2n1)N1CCOCC1 | -1.4 | -4.9 | -21.5 | -1.4 | -6.6 | -12.2 | .
CCC(=O)NC(c1ccc(Cl)cc1Cl)c1ccc2cccnc2c1O (configuration not stated) | -2.2 | 77.9* | -99.4 | -2.6 | 37.2 | 75.3* | 87.3* | FLuc counter=20.0
Cn1c(SCC(=O)NC2(C#N)CCCCC2)nnc1-c1cccnc1 | -2.2 | 2.6 | -6.8 | -1.6 | 2.6 | 4.0 | .
COc1ccc(C(=O)N/C(=C\c2cn(S(=O)(=O)N(C)C)c3ccccc23)C(=O)N2CCN(C)CC2)cc1 | -2.5 | 5.3 | 11.6 | -5.1 | -7.4 | 16.3 | .
c1ccc(-c2csc(Nc3cccnc3)n2)cc1 | -3.0 | -84.2 | -39.1 | -3.3 | -80.8 | -164.5 | .
